Results on 167 variants are retold here after the RNAGym collection of RNA variant scans (doi:10.1126/science.aae0568).

This sample holds only a part of the variants without activity. A value given as a limit tells only on which side of the number the result lay.

To fix the notation:
B1: tRNA (parent)
chain: GUUCCGUUGGCGUAAUGGUAACGCGUCUCCCUCCUAAGGAGAAGACUGCGGGUUCGAGUCCCGUACGGAACG

In the data set the parent is B1. Briefly: yeast fitness relative to wild type (ratio to wild type); higher = fitter; tRNA-Arg(CCU), competitive growth, 37 C, YPD. The procedure, abridged:
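The tRNA-Arg(CCU) gene variants were made by chemical synthesis with a 3% per-site mutation rate at 69 sites and inserted at the native genomic locus of Saccharomyces cerevisiae. After pooling, the strains were competed in YPD at 37°C for 24 hours in six parallel replicates. Gene amplicons from the start population and each end population were read by 100-nucleotide paired-end sequencing, and Darwinian fitness relative to wild type was taken from genotype frequency changes. Genotypes needed ≥ 100 starting reads, and estimates < 0.5 were set to 0.5.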
Regarding A15C U35A G50C A65C, the yeast fitness was 0.603.
The same measure for A15G C24U C29U C30G U35G A70G: at most 0.5; for A15C U28A C34G C55A A57U U59C C60U: at most 0.5; for A15G A20U C60G: 0.542.
For the variant A15G A21C G39C A45G U53C, the yeast fitness is at most 0.5.
The same measure for A15G A36C U47A G48C U54G A65C: at most 0.5.
For A15C U28A the value was 0.622; for A15G C27G A70U, 0.543.
A15G A43G: the yeast fitness was found to be 0.975.
For A15G A21C A65U the value was 0.641; for A15C U47A G52A, 0.576; for A15G A20U G39A A69C, at most 0.5.
For A15G C24A G63A the value was at most 0.5; for A15C G38A U54A A57U, at most 0.5.
For A15G C24A G52A, the yeast fitness was at most 0.5.
For A15G A69C the value was 0.999.
For A15G A20G C49A C61U C62A G67C the value was at most 0.5.
Regarding A15C G56A C61U C66U, the yeast fitness was at most 0.5.
The same measure for A15G A42C A45C G48A: 0.63; for A15G A20U C29G A43G: at most 0.5; for A15G A20C U54A: at most 0.5.
The same measure for A15C G67A: 0.698; for A15C G52C U64A: at most 0.5; for A15G A20G C49A C62U G63A: at most 0.5.
For A15G A20U C24G A42G U54C the value was 0.575.
In the case of A15G A37C G50C, the yeast fitness is 0.601.
For the variant A15C U32A, the yeast fitness is 0.595.
The same measure for A15G C29U A43C A69U: 0.536; for A15C U19A C30U A37C G41A: at most 0.5.
For A15G A21G C29G A42G C55A the value was at most 0.5.
For A15G C24G C29U the value was at most 0.5; for A15G A42C, 0.863.
In the case of A15G A36C G50A, the yeast fitness was at most 0.5.
For A15G A36G the value was 0.867; for A15G A36U, 0.679.
As to A15C G48C C61A, the yeast fitness is at most 0.5.
Take A15G C24U C29U C30G U35G: the yeast fitness was found to be 0.737.
The same measure for A15C U19C C62A: 0.536; for A15C U16A C31G C34U A69U: at most 0.5.
The same measure for A15C G68C: 0.633; for A15C G68U: 0.735; for A15C G48A: 0.946.
For the variant A15C U19A A21G C22G C30U C55G, the yeast fitness is at most 0.5.
The same measure for A15G C22G U35C A43U: 0.556; for A15C G38C C49G G68C: at most 0.5; for A15G A20U C34A C60A A70C: at most 0.5.
The same measure for A15G C27G A36U G39C A69C: at most 0.5; for A15C G39A A65G A70U: at most 0.5.
Take A15G C29G A37U: the yeast fitness is at most 0.5.
Consider A15C U19A G39A, for which the yeast fitness was 0.519.
For A15G A42C C49A the value was 0.527; for A15C G58A C61G C62G, at most 0.5; for A15G A20G C31U, 0.59.
With A15C U16C A43C, the yeast fitness is at most 0.5.
For A15C U16C G17C C49G the value was at most 0.5; for A15C G25C C29U U35C A43U A57C G58A, at most 0.5; for A15G A40C G50A, at most 0.5.
The same measure for A15C U19A G48A C62G U64C: at most 0.5.
The same measure for A15C G25A: 1.02.
Consider A15C G56C U59C, for which the yeast fitness was at most 0.5.
The same measure for A15G C29G C33G: at most 0.5; for A15G C24G U26A: 0.656; for A15G C29A U64C: at most 0.5.
For the variant A15G A57U C60G G68C, the yeast fitness was at most 0.5.
With A15G A42G G48A, the yeast fitness came to 0.774.
Regarding A15C U16A A45U G48C C61U, the yeast fitness is at most 0.5.
The same measure for A15G A21G A42C C46A: at most 0.5; for A15G C30A A43G A57U: 0.529.
For A15G A57C C62A the value was at most 0.5.
For A15G C29A A69C the value was 0.517.
For A15C U16C C34G C46A C61U C66G, the yeast fitness was at most 0.5.
Turning to A15G A21U A36U C49U G52C C62A G67A, the yeast fitness was at most 0.5.
For A15G A42G A45C the value was 0.557; for A15G A20G A21C C31U, at most 0.5.
As to A15G A20U C34A, the yeast fitness is at most 0.5.
A15G A21C C24G A40U: the yeast fitness was at most 0.5.
For A15G C24G C29U C34G U35C U54G G67C the value was at most 0.5; for A15G A20U A57U C60U, at most 0.5; for A15G A70G, 0.999.
The same measure for A15G A70C: 1.04; for A15C U16A G50A: at most 0.5; for A15G A20U U26C C29G U32A: 0.591.
For A15C G38A A45G G52A C61G the value was 0.539; for A15G A21C U32C U64A, at most 0.5.
Regarding A15G A20G G48A, the yeast fitness stood at 0.738.
The same measure for A15G C29U C34G A40C: 0.694; for A15G A40G: 0.758.
For A15G A37G C55A the value was at most 0.5; for A15G C27A A43G, at most 0.5.
For A15G A36G A70C the value was 0.674; for A15G C27A A36G A43G A65G, 0.571; for A15G A21C C24U, at most 0.5.
With A15C G63A, the yeast fitness is 0.61.
The same measure for A15C G63C: 0.616.
For A15C G41A G48C the value was 0.568; for A15C U19C A65C, 0.628.
The same measure for A15G C27A C60G: at most 0.5; for A15C U35G: 0.621; for A15G A20C C29G G67A: at most 0.5.
In the case of A15G C30A A65C, the yeast fitness was determined as 0.609.
For A15G A43U A69C the value was 0.8; for A15G A20C C24G A57G, at most 0.5; for A15G A20C C24G, 0.626.
Turning to A15G A37G G38A A45U, the yeast fitness was determined as 0.507.
In the case of A15G, the yeast fitness turned out to be 0.987.
For A15C U16C the value was 0.678.
In the case of A15C U16A, the yeast fitness stood at 0.628.
The same measure for A15G A57G C62G C66U: at most 0.5; for A15C U59A A69C: at most 0.5; for A15G C24U C29U C30G U35G A43U: at most 0.5.
The same measure for A15C U16C A37C C60A: at most 0.5; for A15G C29U C34A A42U: at most 0.5; for A15G C24G C66G G67A: 0.64.
For A15G A21G C27U U47C G56C A57G C66G the value was at most 0.5.
As to A15G C24U C34U C61U, the yeast fitness was at most 0.5.
With A15C U19C A37C G51A G67C, the yeast fitness was at most 0.5.
Take A15G A65G A70C: the yeast fitness was determined as 0.714.
With A15G C27U U28C, the yeast fitness amounted to 0.731.
A15G A45U G48A: the yeast fitness is 0.636.
For A15G A21G G52C C62A the value was 0.616.
For A15G C29A A42C A70U the value was at most 0.5.
As for A15C U19A C24G C34G C46U C61A A70U, the yeast fitness was 0.639.
For A15G A37U A43C the value was 0.518; for A15C U35G A57G C66G, 0.56; for A15C U16C A36U A65C, at most 0.5.
Consider A15C G48A A57G, for which the yeast fitness was found to be 0.536.
The same measure for A15C U26C C62U: at most 0.5.
The same measure for A15G C27U G58C: 0.717; for A15G C24G U32A G41A A69U: at most 0.5.
For the variant A15C U19A, the yeast fitness was found to be 0.817.
The same measure for A15G A37C G48C: at most 0.5; for A15C U64A: 0.74; for A15C U64C: 0.956.
As to A15G A21G C34G A45G A65C, the yeast fitness turned out to be 0.67.
For A15C U35C A42G G67U the value was at most 0.5; for A15G C27A, 0.786.
For A15C U19C A21G C34U the value was at most 0.5; for A15G C22G A36U A40G U59A, at most 0.5; for A15G A21C U54G A65U, at most 0.5.
Take A15G A65C: the yeast fitness is 0.867.
For A15C U26G U28C A37G G41A C49G C62U the value was at most 0.5; for A15C G39A C46U, 0.55; for A15C G25A C27A C33U C34A C61U, at most 0.5.
For A15G A21U G63A the value was 0.627; for A15G C24G A37G C49A, at most 0.5; for A15G A40G A65G, 0.663.
The same measure for A15G A36U C55U A65U: at most 0.5; for A15G A21G: 1.02.
For A15G C24G U26A G52A G67A G68C, the yeast fitness was 0.561.
For A15C G39A C62U the value was 0.553; for A15G C24G U26A G52A, 0.589.
The same measure for A15G A21U A37C G39C A57U C62U: at most 0.5; for A15G A20C C34A: at most 0.5.
The same measure for A15C U19C C31G G56C C66U: at most 0.5.
As to A15G A20U C33A A36C A42U, the yeast fitness was at most 0.5.
The same measure for A15C G25C C29U U35C A43U A70U: at most 0.5; for A15C U16C A43U A70G: 0.532; for A15G C24G G52A C66G G67A: at most 0.5.
A15G A21C C34U C61U: the yeast fitness is at most 0.5.
With A15G C29A A36G G39A, the yeast fitness is at most 0.5.
The same measure for A15C G44C: 0.684; for A15G C22U: 0.871; for A15G A37G: 0.795.
Turning to A15G A37C, the yeast fitness was found to be 0.666.
For A15G A36G G44C the value was 0.659; for A15G A43U A57C, 0.559; for A15C U16C A37C G50A U53A C61U, 0.58.
